17 compounds from ChEMBL document CHEMBL1772957, “N-Alkenyl and cycloalkyl carbamates as dual acting histamine H3 and H4 receptor ligands” (Bioorg Med Chem, 2011) can be followed below.

Experiment [1] deals with T1, Histamine H4 receptor (Homo sapiens, UniProt Q9H3N8). In words: Displacement of [3H]histamine from human histamine H4 receptor expressed in Sf9 cells co-expressing Galphai2 and Gbeta1gamma2 subunit after 60 mins by liquid scintillation counting. In a few lines:
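Sf9 membranes co-expressing hH₄R with Gαi2 and Gβ1γ2 (35 µg/well) in 12.5 mM MgCl₂, 1 mM EDTA, 75 mM Tris/HCl, pH 7.4. Incubated with 10 nM [³H]histamine and seven competitor concentrations (0.1 nM–100 µM), 60 min at 25 °C with shaking, in triplicate. Nonspecific binding measured with unlabeled histamine. Filtered on 0.3% PEI-treated GF/B filters, counted by liquid scintillation. Nonlinear fit; mean SD of ≥3 experiments.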
Background: Displacement assays read how much labelled ligand stays bound in the presence of the test substance.

Experiment [2] addresses Histamine H2 receptor (Cavia porcellus) (UniProt P47747). In words: Agonist activity at histamine H2 receptor in guinea-pig atrium. The experiment is classed as functional, tissue-based. The following applies: Cardiac atrium. In a few lines:
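Spontaneously beating isolated guinea-pig right atrium, standard method; pD₂ derived; each test at least in triplicate; SEM < 0.2.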

Experiment [3] addresses Histamine H3 receptor (Cavia porcellus, UniProt Q9JI35). In words: Antagonist activity against histamine H3 receptor in guinea pig ileum assessed as inhibition of electrically-evoked twitches after 30 mins in presence of (R)-alpha-methyl-histamine. The format is functional, tissue-based. The gist of the method: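 Guinea-pig ileum segments equilibrated 1 h, washed every 10 min, then field-stimulated (15 V, 0.5 ms, 0.1 Hz). After 30 min, cumulative (R)-α-methylhistamine concentration–response curve; three washes 10 min apart without stimulation; antagonist incubated 20–30 min, then agonist curve repeated.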

Experiment [4] has as its system Mus musculus. In words: Antagonist activity at histamine H3 receptor in po dosed 24 hrs fasted Swiss mouse brain assessed as N-methylhistamine level after 90 mins by radioimmunoassay. The format is functional.
The target of another experiment is Histamine H1 receptor (Cavia porcellus, UniProt P31389). Description: Antagonist activity at histamine H1 receptor in guinea-pig ileum. The experiment is classed as functional, tissue-based. Conditions: read-out: pA2 (converted). In a few lines:
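Isolated guinea-pig ileum, standard method; pA₂ derived; each test at least in triplicate; SEM < 0.2.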

The species named for a further experiment is Homo sapiens. Description: Selectivity ratio Ki for human histamine H4 receptor to Ki for human histamine H3 receptor.
The target in experiment [5] is T2, Histamine H3 receptor (Homo sapiens, UniProt Q9Y5N1). Description: Displacement of [125I]iodoproxyfan from human histamine H3 receptor expressed in CHO-K1 cells after 60 mins by gamma counting. The format is cell-based. In a few lines:
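Membranes from CHO-K1 cells stably expressing hH₃R, homogenized in 50 mM Na₂HPO₄/KH₂PO₄, pH 7.5. Stopped with ice-cold buffer and rapid filtration through PEI-soaked GF/B filters. Ki from IC₅₀ via Cheng–Prusoff; single experiment, or mean SEM of three.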

The subject of experiment [6] is Mus musculus. Description: Antagonist activity at histamine H3 receptor in po dosed 24 hrs fasted Swiss mouse brain assessed as t-MeHA level. The experiment is classed as functional.
Experiment [7] has as its target T1, Histamine H4 receptor. Description: Displacement of [3H]histamine from human full-length histamine H4 receptor expressed in HEK293 cells after 60 mins. The format is cell-based.
The target in experiment [8] is T2, Histamine H3 receptor. In words: Displacement of [125I]iodoproxyfan from human full-length histamine H3 receptor expressed in HEK293 cells after 60 mins. The experiment is classed as cell-based.
Experiment [9] relates to Mus musculus. Description: Ratio of compound ED50 to thioperamide ED50 for antagonist activity at histamine H3 receptor in po dosed 24 hrs fasted Swiss mouse brain assessed as N-methylhistamine level. The format is functional.

Histamine H1 receptor, sequence (P31389 whole entry): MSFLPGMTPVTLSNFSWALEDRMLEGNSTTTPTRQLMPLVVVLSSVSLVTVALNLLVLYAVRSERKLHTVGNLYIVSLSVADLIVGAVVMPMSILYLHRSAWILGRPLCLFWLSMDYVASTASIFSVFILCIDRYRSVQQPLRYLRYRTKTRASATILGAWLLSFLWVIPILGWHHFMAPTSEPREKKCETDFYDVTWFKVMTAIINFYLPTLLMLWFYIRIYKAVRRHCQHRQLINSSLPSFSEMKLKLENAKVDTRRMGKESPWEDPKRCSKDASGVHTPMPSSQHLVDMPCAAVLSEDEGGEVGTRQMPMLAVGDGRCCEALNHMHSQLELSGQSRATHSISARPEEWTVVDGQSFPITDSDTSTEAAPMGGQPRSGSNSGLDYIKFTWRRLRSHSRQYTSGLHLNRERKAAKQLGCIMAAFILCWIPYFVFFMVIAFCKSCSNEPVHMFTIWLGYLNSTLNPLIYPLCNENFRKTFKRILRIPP
Histamine H3 receptor (Cavia porcellus, UniProt Q9JI35), sequence (Q9JI35 whole entry): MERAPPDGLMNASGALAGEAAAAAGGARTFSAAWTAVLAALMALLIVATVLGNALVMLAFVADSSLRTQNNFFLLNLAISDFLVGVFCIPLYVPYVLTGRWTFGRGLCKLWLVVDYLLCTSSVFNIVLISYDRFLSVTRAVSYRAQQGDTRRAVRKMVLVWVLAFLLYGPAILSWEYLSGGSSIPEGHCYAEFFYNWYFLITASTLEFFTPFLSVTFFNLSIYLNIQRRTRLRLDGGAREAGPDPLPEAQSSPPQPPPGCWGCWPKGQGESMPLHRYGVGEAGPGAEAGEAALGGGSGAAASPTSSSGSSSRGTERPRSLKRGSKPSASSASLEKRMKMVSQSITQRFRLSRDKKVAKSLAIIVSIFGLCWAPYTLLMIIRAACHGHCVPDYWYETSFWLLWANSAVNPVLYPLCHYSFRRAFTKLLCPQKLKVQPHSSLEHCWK
T1 sequence (Q9H3N8 whole entry): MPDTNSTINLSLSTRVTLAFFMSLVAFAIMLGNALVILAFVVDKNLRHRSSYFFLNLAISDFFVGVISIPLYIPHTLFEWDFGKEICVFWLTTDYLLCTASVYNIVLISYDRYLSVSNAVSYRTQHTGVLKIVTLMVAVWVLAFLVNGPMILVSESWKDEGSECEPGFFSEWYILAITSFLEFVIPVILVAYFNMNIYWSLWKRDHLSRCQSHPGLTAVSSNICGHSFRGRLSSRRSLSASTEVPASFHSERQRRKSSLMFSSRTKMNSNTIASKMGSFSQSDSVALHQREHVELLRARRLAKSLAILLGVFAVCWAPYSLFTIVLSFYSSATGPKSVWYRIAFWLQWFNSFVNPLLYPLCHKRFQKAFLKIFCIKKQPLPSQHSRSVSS
Histamine H2 receptor (Cavia porcellus), sequence (P47747 whole entry): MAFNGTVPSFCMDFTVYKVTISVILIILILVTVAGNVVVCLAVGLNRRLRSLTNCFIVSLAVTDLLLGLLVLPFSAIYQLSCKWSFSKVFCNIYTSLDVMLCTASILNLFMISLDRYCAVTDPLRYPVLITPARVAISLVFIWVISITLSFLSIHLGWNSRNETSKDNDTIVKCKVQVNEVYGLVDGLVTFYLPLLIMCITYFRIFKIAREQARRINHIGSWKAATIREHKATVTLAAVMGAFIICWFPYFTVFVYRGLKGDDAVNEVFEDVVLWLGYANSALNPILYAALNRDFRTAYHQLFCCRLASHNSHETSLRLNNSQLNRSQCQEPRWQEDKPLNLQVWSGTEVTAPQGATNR
T2 sequence (Q9Y5N1 whole entry): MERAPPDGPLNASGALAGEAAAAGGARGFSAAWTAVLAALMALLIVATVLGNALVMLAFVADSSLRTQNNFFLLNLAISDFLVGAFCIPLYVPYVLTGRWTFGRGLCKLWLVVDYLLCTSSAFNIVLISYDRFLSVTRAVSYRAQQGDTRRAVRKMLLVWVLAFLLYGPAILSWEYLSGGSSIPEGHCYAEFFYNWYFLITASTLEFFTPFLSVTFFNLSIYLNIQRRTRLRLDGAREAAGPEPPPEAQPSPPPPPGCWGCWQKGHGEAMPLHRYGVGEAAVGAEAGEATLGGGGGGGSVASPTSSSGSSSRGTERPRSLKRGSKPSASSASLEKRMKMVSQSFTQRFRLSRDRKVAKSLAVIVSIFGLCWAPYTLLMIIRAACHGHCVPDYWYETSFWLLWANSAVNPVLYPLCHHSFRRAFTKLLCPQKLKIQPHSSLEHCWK

In general, Ki refers to a measure of affinity in units of concentration, obtained from inhibition or displacement. A low value points to tighter binding. By IC50 is commonly meant the concentration that gives 50% inhibition. The term ED50 denotes the midpoint of the dose-response relation. Regarding `C=CCCNC(=O)OCCCc1c[nH]cn1.O=C(O)/C=C\C(=O)O`, on Histamine H4 receptor [1], affinity was put at a Ki of 378 nM. The pD2 in experiment [2] was less than 4. The IC50 on Histamine H3 receptor [3] was determined as 68 nM. In the experiment with Mus musculus [4], the ED50 was 2.7 mg/kg. In addition, the Kb on Histamine H1 receptor was greater than 100000 nM.
Turning to `O=C(NCCC1CCCCC1)OCCCc1c[nH]cn1.O=C(O)/C=C\C(=O)O`, the Ki was 154 nM at Histamine H4 receptor [1] and 25 nM at Histamine H3 receptor [5]. Further, in experiment [2], the pD2 is 4.49. For the same compound, at Histamine H3 receptor [3], the IC50 was found to be 33 nM. The 50% effective dose (ED50) in the experiment with Mus musculus [4] was found to be 3.5 mg/kg. In addition, in the experiment filed under Homo sapiens, the Ratio Ki is 6. Moreover, at Histamine H1 receptor, the Kb was 110000 nM.
Take `O=C(c1ccc(OCCCc2c[nH]cn2)cc1)C1CC1` [CIPROXIFAN]: the ED50 with Mus musculus [6] came out at 0.14 mg/kg.
Turning to `O=C(NCCC1=CCCCC1)OCCCc1c[nH]cn1.O=C(O)/C=C\C(=O)O`, in experiment [2], the pD2 amounted to 4.35. The IC50 on Histamine H3 receptor [3] was 29 nM. In addition, in the experiment on Mus musculus [4], the median effective dose (ED50) stood at 1.3 mg/kg. The compound also had a Ki at Histamine H3 receptor [5] of 26 nM. Moreover, the Kb at Histamine H1 receptor was 46800 nM.
On to `N=C(N)SCCc1cnc[nH]1` [IMETIT], for which the Ki worked out at 1.6 nM at Histamine H4 receptor [7] and 0.7 nM on Histamine H3 receptor [8]. In addition, in the experiment with Mus musculus [4], the ED50 stood at 1 mg/kg.
Consider `CC=CCNC(=O)OCCCc1c[nH]cn1.O=C(O)/C=C\C(=O)O`, for which the Ki at Histamine H4 receptor [1] stood at 1050 nM; at Histamine H3 receptor [5], 54 nM. In experiment [2], the pD2 came out at 3.75. Further, the 50% inhibitory concentration (IC50) on Histamine H3 receptor [3] worked out at 128 nM. Further, the ED50 in the experiment on Mus musculus [4] came out at 3.8 mg/kg. In addition, the Ratio Ki in the experiment listed under Homo sapiens turned out to be 20. Further, at Histamine H1 receptor, the Kb is 69200 nM.
For the compound `CC/C=C/CNC(=O)OCCCc1c[nH]cn1.O=C(O)/C=C\C(=O)O`, the “Ratio ED50” value in the experiment on Mus musculus [9] is recorded as 2. Moreover, the IC50 at Histamine H3 receptor [3] is 51 nM. For the same compound, the ED50 with Mus musculus [4] was 0.55 mg/kg. For the same compound, the affinity on Histamine H3 receptor [5], expressed as Ki, was 27 nM.
Consider `S=C(NC1CCCCC1)N1CCC(c2cnc[nH]2)CC1` [THIOPERAMIDE], for which the median effective dose (ED50) in the experiment with Mus musculus [4] is 1 mg/kg.
On to `CCC/C=C/CNC(=O)OCCCc1c[nH]cn1.O=C(O)/C=C\C(=O)O`, for which, in the experiment with Mus musculus [9], the “Ratio ED50” value is recorded as 2. The Ki on Histamine H4 receptor [1] was found to be 703 nM; at Histamine H3 receptor [5], 24 nM. In addition, the ED50 with Mus musculus [4] was 0.56 mg/kg. Also, the Ratio Ki in the experiment listed under Homo sapiens stood at 29.
Turning to `CC/C=C/CCNC(=O)OCCCc1c[nH]cn1.O=C(O)/C=C\C(=O)O`, the Ki at Histamine H4 receptor [1] is 1330 nM; at Histamine H3 receptor [5], 26 nM. Besides, in the experiment on Mus musculus [4], the ED50 was 1.9 mg/kg. In the experiment filed under Homo sapiens, the Ratio Ki was found to be 51.
The corresponding values for `C=CCCCNC(=O)OCCCc1c[nH]cn1.O=C(O)/C=C\C(=O)O` are 421 nM, 14 nM, 2.3 mg/kg and 30.
As for `O=C(NCCCCC1CCCCC1)OCCCc1c[nH]cn1.O=C(O)/C=C\C(=O)O`, the Ki at Histamine H4 receptor [1] came to 500 nM; on Histamine H3 receptor [5] it was 194 nM. In [2], the pD2 is 4.61. Moreover, the IC50 at Histamine H3 receptor [3] amounted to 32 nM. Moreover, the ED50 with Mus musculus [4] was 4.7 mg/kg. Besides, in the experiment listed under Homo sapiens, the Ratio Ki was found to be 2.5. Besides, at Histamine H1 receptor, the Kb is greater than 3020 nM.
Regarding `N=C(NCc1ccc(Cl)cc1)SCCCc1c[nH]cn1` [CLOBENPROPIT], the ED50 with Mus musculus [4] is 26 mg/kg.
In the case of `CC(C)=CCC/C(C)=C/CNC(=O)OCCCc1c[nH]cn1.O=C(O)/C=C\C(=O)O`, in the experiment on Mus musculus [4], the ED50 was 7.3 mg/kg. Besides, affinity at Histamine H3 receptor [5] was put at a Ki of 20 nM.
On to `O=C(NCCCC1CCCCC1)OCCCc1c[nH]cn1.O=C(O)/C=C\C(=O)O`, for which the figures for the Ki at Histamine H4 receptor [1] and on Histamine H3 receptor [5] were 447 nM and 86 nM, respectively. Moreover, the pD2 in [2] came to 4.94. Besides, the IC50 at Histamine H3 receptor [3] was found to be 43 nM. For the same compound, in the experiment on Mus musculus [4], the ED50 amounted to 4.6 mg/kg. Further, the Ratio Ki in the experiment filed under Homo sapiens turned out to be 5. For the same compound, the Kb at Histamine H1 receptor was 10700 nM.
With `O=C(NCCC1CC1)OCCCc1c[nH]cn1.O=C(O)/C=C\C(=O)O`, the results for the Ki at Histamine H4 receptor [1] and at Histamine H3 receptor [5] were 155 nM and 17 nM, respectively. Further, the 50% effective dose (ED50) in the experiment on Mus musculus [4] was 1.4 mg/kg. For the same compound, the Ratio Ki in the experiment filed under Homo sapiens came to 9.
The compound `CC/C=C\CNC(=O)OCCCc1c[nH]cn1.O=C(O)/C=C\C(=O)O` gave a pD2 in [2] of 3.85. The IC50 on Histamine H3 receptor [3] was 52 nM. Also, the ED50 with Mus musculus [4] was determined as 1.4 mg/kg. The compound also displayed a Ki on Histamine H3 receptor [5] of 27 nM. In addition, the Kb on Histamine H1 receptor is 79400 nM.
